From ChEMBL document CHEMBL1155436, “Phantasmidine: an epibatidine congener from the ecuadorian poison frog Epipedobates anthonyi” (J Nat Prod, 2010)
Calls of active or inactive are those of the source. No cut-off for these calls is given here.

Key:
[1] = Selectivity of beta4 nAChR over beta2 nAChR
[2] = biological target: T1, Neuronal acetylcholine receptor; alpha3/beta4 (Rattus norvegicus) (UniProt P04757+P12392); test: Agonist activity at rat alpha3beta4 nAChR expressed in HEK cells assessed as membrane depolarization after 1 hr by HPLC based fluorescence assay; assay type: functional, cell-based; details: HEK293
Method in brief: (§1)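 Membrane potential assay in G418-selected KXR3β4R2, KXR4β4R1 or KXR4β2R2 lines on poly-D-lysine plates (DMEM, 10% FBS, near confluence). Cells washed in HBSS/HEPES pH 7.4 and loaded with no-wash dye 1 h dark at room temperature. Fractions reconstituted in HBSS/HEPES, added after 15 s basal, read 105 s. Nicotine (300 µM added solution) and KCl (160 mM) follow. Peak response normalised to KCl maximum after basal subtraction.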

[3] = biological target: T2, Neuronal acetylcholine receptor; alpha3/beta4 (Homo sapiens) (UniProt P30926+P32297); test: Agonist activity at human alpha3beta4 nAChR in human IMR32 cells assessed as membrane depolarization after 1 hr by HPLC based fluorescence assay; assay type: functional, cell-based; details: IMR-32
Method in brief: (§2)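 Membrane potential dye assay in native SH-SY5Y, IMR-32 or TE-671 cells. Cells grown near confluence on poly-D-lysine plates in DMEM with 10% FBS, washed in HBSS/20 mM HEPES pH 7.4, then loaded with dye 1 h in dark at room temperature. Ex 530/em 565 nm. Sequence: 15 s basal, HPLC fraction 105 s, 300 µM nicotine (added solution), 160 mM KCl (added solution). Response = basal-subtracted peak ÷ KCl maximum.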

[4] = biological target: T2, Neuronal acetylcholine receptor; alpha3/beta4 (Homo sapiens); test: Agonist activity at human alpha3beta4 nAChR in human SH-SY5Y cells assessed as membrane depolarization after 1 hr by HPLC based fluorescence assay; assay type: functional, cell-based; method in brief: as §2
[5] = biological target: T1, Neuronal acetylcholine receptor; alpha3/beta4 (Rattus norvegicus); test: Agonist activity at rat alpha3beta4 nAChR expressed in HEK cells assessed as elevation of intracellular calcium after 1 hr by HPLC based fluorescence assay; assay type: functional, cell-based; details: HEK293
[6] = biological target: Neuronal acetylcholine receptor; alpha4/beta2 (Rattus norvegicus) (UniProt P09483+P12390); test: Agonist activity at rat alpha4beta2 nAChR expressed in HEK cells assessed as membrane depolarization after 1 hr by HPLC based fluorescence assay; assay type: functional, cell-based; details: HEK293; method in brief: as §1
[7] = biological target: Neuronal acetylcholine receptor; alpha4/beta4 (Rattus norvegicus) (UniProt P09483+P12392); test: Agonist activity at rat alpha4beta4 nAChR expressed in HEK cells assessed as membrane depolarization after 1 hr by HPLC based fluorescence assay; assay type: functional, cell-based; details: HEK293; method in brief: as §1
[8] = biological target: Acetylcholine receptor; alpha1/beta1/delta/gamma (Homo sapiens) (UniProt P02708+P07510+P11230+Q07001); test: Agonist activity at human alpha-1-beta-1-gamma-delta nAChR expressed in human TE671 cells assessed as membrane depolarization after 1 hr by HPLC based fluorescence assay; assay type: functional, cell-based; details: TE-671; method in brief: as §2
[9] = biological target: Neuronal acetylcholine receptor; alpha4/beta2 (Homo sapiens) (UniProt P17787+P43681); test: Agonist activity at human alpha4beta2 nAChR expressed in human K177 cells assessed as membrane depolarization after 1 hr by HPLC based fluorescence assay; assay type: functional, cell-based

Compound	fold change (FC) [1]	Activity [2]	Activity [3]	Activity [4]	Activity [5]	other results
Clc1ccc(C2=CCC[C@@H]3CC[C@H]2N3)cn1	3	–	–	–	–	–
O=C1NC[C@@]2(CN3CCC2CC3)O1	> 20	–	–	–	–	–
Clc1ccc(C2CC3CCC2N3)cn1 (stereo not given)	–	Active	Active	Active	Active	–
Clc1ccc2c(n1)O[C@@]13CC[C@@H]1NC[C@@H]23	–	Active	Active	Active	Active	Activity [6]: inactive; Activity [7]: Active; Activity [8]: inactive; Activity [9]: inactive
c1cncc([C@H]2C[C@@H]3CC[C@H]2N3)c1	3	–	–	–	–	–
